Assay results as given in paper PMC5393272 (Nature chemical biology, 2016).

Legend:
[1] = test system: N-linked glycosylation in D54-ERLucT cells; assay: D54-ERLucT cell based luciferase assay for inhibition of N-linked glycosylation; conditions: intact D54 ER-LucT cells in culture; maximum activation using 20 μM NGI-1; n=4
[2] = test system: luciferase N-linked glycosylation in D54 ER-LucT cells; assay: Western blot of luciferase N-linked glycosylation in NGI-1 treated cell cultures; format: cell-based; conditions: doses 25 times the estimated IC50; unlike tunicamycin
[3] = test system: LLO synthesis in CHO cells; assay: FACE analysis of LLOs in wild type CHO cells; format: cell-based; conditions: for effect on LLO synthesis: FACE
In short: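 Wild-type CHO cells were treated with test compound or tunicamycin. Lipid-linked oligosaccharides were analysed by fluorophore-assisted carbohydrate electrophoresis, with mature Glc3Man9 LLO as the size marker; n = 3.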

[4] = test system: OST; format: biochemical; conditions: NGI-1 5 μM; streptolysin-O permeabilized CHO cells; QYT or NYT peptide
In short: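 CHO cells permeabilized with streptolysin-O, incubated with test compound and either control tripeptide Ac-Gln-Tyr-Thr-CONH2 or glycosylation acceptor Ac-Asn-Tyr-Thr-CONH2. Free glycans and cleaved N-linked glycans resolved by fluorophore-assisted carbohydrate electrophoresis; n=2 for each product.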

[5] = test system: OST; assay: Cell free pSAP glycosylation with canine pancreas microsomes; format: biochemical; conditions: in vitro translation of pSAP mRNA, 60 min
[6] = target: STT3B (Homo sapiens, UniProt Q8TCJ2); assay: 35S metabolic labeling of SHBG glycosylation; format: cell-based
In short: (§1)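 HeLa cells transfected with pSAP or SHBG vectors, given 10 μM test compound and metabolically labelled with 35S. Glycoforms were scored and reported as the average number of glycans per sample, with endoglycosidase H-treated controls. Runs were compared with siRNA knockdown of STT3A or STT3B against non-coding siRNA. Dose-response was run on pSAP and SHBG expressed in HEK293 cells.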

[7] = target: STT3A (Homo sapiens, UniProt P46977); assay: 35S metabolic labeling of pSAP glycosylation; format: cell-based
Sequence of STT3A (P46977 whole entry): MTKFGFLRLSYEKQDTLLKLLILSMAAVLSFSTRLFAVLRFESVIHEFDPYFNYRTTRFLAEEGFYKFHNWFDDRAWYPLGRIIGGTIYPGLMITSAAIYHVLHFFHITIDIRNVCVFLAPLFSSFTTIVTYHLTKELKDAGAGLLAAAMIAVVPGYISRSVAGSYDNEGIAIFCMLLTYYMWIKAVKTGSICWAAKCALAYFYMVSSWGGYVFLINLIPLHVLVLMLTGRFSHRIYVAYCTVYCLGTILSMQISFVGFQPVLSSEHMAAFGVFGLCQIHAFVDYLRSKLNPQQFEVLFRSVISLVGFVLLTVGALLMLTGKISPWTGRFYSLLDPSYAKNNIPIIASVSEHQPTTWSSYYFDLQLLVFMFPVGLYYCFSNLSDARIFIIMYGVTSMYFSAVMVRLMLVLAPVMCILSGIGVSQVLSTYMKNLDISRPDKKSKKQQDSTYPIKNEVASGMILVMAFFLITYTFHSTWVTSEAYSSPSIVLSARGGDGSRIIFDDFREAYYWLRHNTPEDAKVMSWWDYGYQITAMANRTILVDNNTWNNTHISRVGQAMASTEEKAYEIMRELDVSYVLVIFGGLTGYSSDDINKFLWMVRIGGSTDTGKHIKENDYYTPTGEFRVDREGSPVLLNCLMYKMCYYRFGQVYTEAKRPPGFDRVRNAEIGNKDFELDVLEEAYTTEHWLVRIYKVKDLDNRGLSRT
In short: as §1

[8] = test system: EGFR; assay: Western blot of EGFR N-linked glycosylation in lung adenocarcinoma cells; format: cell-based; conditions: 10μM NGI-1, 24h; residual glycosylation remains
[9] = test system: EGFR; assay: EGFR localization by surface biotinylation and confocal microscopy; format: cell-based; conditions: H3255 cells, 10 μM NGI-1, 24 h; identical in HCC-827
[10] = test system: Integrin B1 (ITB1); assay: ITB1 glycosylation and localization; format: cell-based; conditions: 10μM NGI-1, 48 h; hypo-glycosylated ITB1 still at the cell surface
In short: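 H3255 cells were treated with 10 μM test compound for 48 h. Surface biotinylation: on ice, cells were labelled with 0.5 mg/ml Sulfo-NHS-SS-biotin in PBS for 60 min at 4°C, quenched with 100 mM glycine, lysed, and pulled down on streptavidin-agarose overnight at 4°C. Bound (surface) and unbound (intracellular) fractions were blotted on 7.5% SDS-PAGE. Confocal imaging used anti-β1-integrin at 1:500.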

[11] = test system: KD mutant EGFR; assay: EGFR phosphorylation western blot in PC9 cells; format: cell-based; conditions: 10μM NGI-1, 1 day
In short: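 PC9 cells (with A549 for comparison) were treated with 10 μM test compound for 24 h. Lysates were western blotted for EGFR phospho-Y1173, and glycoform gel-mobility shifts were noted.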

[12] = test system: PC9 cells; assay: MTT proliferation assay, PC9; format: cell-based
In short: (§2)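 NSCLC cells (2×10^3 per well, triplicate wells) were grown in 10% serum medium with 10 μM test compound or 1 μM tunicamycin; medium and inhibitor were renewed every 48 h. MTT was added 4 h before reading absorbance at 570 nm on days 0, 3 and 5. Mean ± s.d., n = 3; two-tailed t-tests.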

[13] = test system: A549 cell line; assay: MTT proliferation assay, A549; format: cell-based
In short: as §2

[14] = test system: H3225; assay: Proliferation assay, H3225; format: cell-based; conditions: H3225 (EGFR KD mutation), NGI-1
[15] = test system: HCC-827; assay: Proliferation assay, HCC-827; format: cell-based; conditions: HCC-827 (EGFR KD mutation), NGI-1
[16] = test system: H1581 cell line; assay: MTT proliferation assay, H1581; format: cell-based; conditions: H1581 (FGFR1-dependent), 10μM NGI-1, 5 d
In short: as §2

[17] = test system: H2444 cells; assay: MTT proliferation assay, H2444; format: cell-based; conditions: H2444 (FGFR amplified, not FGFR1-dependent), 10μM NGI-1, 5 d
In short: as §2

[18] = test system: FGFR1; assay: FGFR phosphorylation western blot in H1581 and H2444; format: cell-based; conditions: H1581 and H2444 NSCLC cell lines, NGI-1
In short: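 H1581 and H2444 NSCLC cells were treated with test compound. Lysates were western blotted with anti-phospho-FGFR (Tyr653/654) at 1:3,000, and gel mobility was assessed.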

[19] = test system: PC9 cells; assay: Apoptosis assessment, PC9; format: cell-based
[20] = test system: A549 cells; assay: Apoptosis assessment, A549; format: cell-based
[21] = test system: GRP78/BiP; assay: ER stress response, GRP78/BiP protein expression; format: cell-based; conditions: PC9 and A549 cell lines, NGI-1
[22] = test system: PC9 cells; assay: Cell cycle distribution by flow cytometry, PC9; format: cell-based; conditions: PC9, NGI-1 24 h; control 65%; p<.01
In short: (§3)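 Cells were treated with test compound (24 h stated for PC9 and A549). 1 × 10^6 cells were washed in ice-cold PBS, fixed overnight in ice-cold 70% ethanol at −20°C, then stained in Guava Cell Cycle Reagent for 30 min at room temperature. Analysis was on an LSRII cytometer, gating normal FSC/SSC and excluding doublets by FSC-A vs FSC-H. About 30,000 cells per run; mean of 3 independent assays; two-tailed t-tests.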

[23] = test system: H3225; assay: Cell cycle distribution by flow cytometry, H3225; format: cell-based; conditions: H3225, NGI-1 24 h; control 55%; p<.05
In short: as §3

[24] = test system: HCC-827 cells; assay: Cell cycle distribution by flow cytometry, HCC-827; format: cell-based; conditions: HCC-827, NGI-1 24 h; control 50%; p<.01
In short: as §3

[25] = test system: A549 cells; assay: Cell cycle distribution by flow cytometry, A549; format: cell-based; conditions: A549, NGI-1 24 h
In short: as §3

[26] = test system: H1581 cells; assay: Cell cycle distribution by flow cytometry, H1581; format: cell-based; conditions: H1581, NGI-1; control 55%; p<.05
In short: as §3

[27] = test system: H2444 cells; assay: Cell cycle distribution by flow cytometry, H2444; format: cell-based; conditions: H2444, NGI-1
In short: as §3

[28] = test system: cyclin D1; assay: Cyclin D1 mRNA and protein, A549; format: cell-based, human; conditions: A549, NGI-1
In short: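 Cyclin D1 mRNA: A549 and PC9 cells were treated with test compound, total RNA purified and reverse transcribed, and qPCR run with SYBR Green normalised to GAPDH. Cycling was 95°C 10 min, then 40 cycles of 95°C 30 s, 55°C 15 s, 72°C 30 s. Triplicate PCRs; n = 4; two-tailed t-tests. Protein was assessed by western blot, n = 3.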

[29] = test system: p21; assay: p21 protein western blot, PC9; format: cell-based; conditions: PC9, NGI-1
[30] = test system: PC9 cells; assay: Senescence assessment; format: cell-based; conditions: PC9, NGI-1 for 5 days; emission 575 nm; p<.05
In short: (§4)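 PC9 and A549 cells, untreated or given 10 μM test compound, were fixed in 70% ethanol and stained with DAPI for 30 min. Flow cytometry used 532 nm and 405 nm lasers; autofluorescence emission at 575 nm was read after DAPI gating; n = 4.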

[31] = test system: A549 cells; assay: Senescence assessment, A549; format: cell-based; conditions: A549, NGI-1 for 5 days
In short: as §4

[32] = HeLa cells, 10 μM, NGI-1 omitted during pulse labeling interval (20 minutes)

Molecule: Cc1cnc(NC(=O)c2cc(S(=O)(=O)N(C)C)ccc2N2CCCC2)s1 [NGI-1]
- AC50 (equivalent to IC50), luciferase activity [1]: 1100 nM
- extent of N-linked glycosylation inhibition [2]: did not completely abolish all N-linked glycosylation
- effect on LLO synthesis [3]: did not impair LLO synthesis
- increase of Glc3Man9GlcNAc2 LLO ([3]; p <.01): 31%
- production of OST products (free glycans and N-glycans) [4]: substantially reduce the production of both OST products
- inhibition of pSAP N-linked glycosylation [5]: dose dependent inhibition
- reversibility of inhibition of site occupancy (STT3B specific sites) [6, 32]: reversible
- LLO transfer to STT3B dependent sites (SHBG) ([6]; dose response, HEK293 cells): completely blocks
- reversibility of inhibition of site occupancy (STT3A specific sites) [7, 32]: reversible
- glycosylation of STT3A dependent sites (pSAP) ([7]; dose response, HEK293 cells): less potent and incompletely blocks
- EGFR N-linked glycosylation (molecular weight on SDS-PAGE) [8]: blocked EGFR N-linked glycosylation
- EGFR trafficking / cellular localization [9]: blocks EGFR trafficking to the cell surface
- ITB1 glycosylation [10]: significantly reduced ITB1 glycosylation
- phosphorylation of KD mutant EGFR (Y1173) [11]: blocked phosphorylation
- reduction of cell proliferation ([12]; PC9, 10μM NGI-1, after 3 days, MTT, p <.001): more than 90%
- effect on proliferation ([13]; A549 (KRAS G12S), 10μM NGI-1, MTT over 5 days): continued to proliferate
- effect on proliferation [14]: sensitive
- effect on proliferation [15]: sensitive
- effect on proliferation [16]: blocked proliferation
- effect on proliferation [17]: NGI-1 insensitive
- FGFR1 phosphorylation (Y653/654) [18]: blocked FGFR1 phosphorylation
- induction of apoptosis ([19]; PC9, NGI-1 for 2 or 5 days): did not induce apoptosis
- induction of apoptosis ([20]; A549, NGI-1 for 2 or 5 days): did not induce apoptosis
- ER stress response (GRP78/BiP protein expression) [21]: induced a similar ER stress response in both cell lines
- cells in G1 [22]: 90%
- cells in G1 [23]: 80%
- cells in G1 [24]: 75%
- cell cycle distribution [25]: did not significantly change
- cells in G1 [26]: 80%
- G1 arrest [27]: not in H2444 cells
- cyclin D1 mRNA and protein levels [28]: not significantly affected
- protein levels of p21 [29]: increase within 24 h
- increased autofluorescence by flow cytometry [30]: 60.4% ± 7.5%
- hallmarks of senescence (autofluorescence, lipofuscin aggregates, morphology) [31]: none of these changes were detected

Molecule: tunicamycin [reference compound]
- effect on LLO synthesis [3]: blocked all LLO production
- effect on proliferation ([12]; PC9, 1μM tunicamycin, MTT over 5 days): immediately blocks proliferation
- effect on proliferation ([13]; A549, 1μM tunicamycin, MTT over 5 days): immediately blocks proliferation
- induction of apoptosis ([19]; PC9, tunicamycin treatment): apoptosis was activated
- induction of apoptosis ([20]; A549, tunicamycin treatment): apoptosis was activated
